Bioassay records (PubChem BioAssay)
CAL PDZ FP-1: CAL PDZ (human) peptide binding inhibition; Q9HD26; AID 602252; inhibition, % at 24.9 µM; purified CAL PDZ, TMR-peptide fluorescence polarization, 1 h; hit rate 0.92% among 300,000;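 active means mean inhibition of at least 30% with at least half of replicates also reaching 30%; inconclusive means no clear call, values can overlap the other calls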;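 further: 0% = DMSO neutral control and 100% = excess unlabeled competitor peptide PRC23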
CAL PDZ FP-2: human CAL PDZ-peptide interaction inhibition; Q9HD26; purified CAL PDZ, TMR-peptide fluorescence polarization, 1 h; inhibition, % at 20 µM; hit rate 0.02% among 330,000; AID 504414;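 active means highest replicate inhibition of at least 40%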;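 further: plate controls were DMSO neutral control wells for no effect and unlabeled competitor peptide control wells for full effect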
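material = purified tagged CAL PDZ domain construct (CerCALP) | buffer or medium = sodium phosphate/NaCl buffer pH 7.4 with TCEP, IgG, Thesit | reagent = TMR-labelled reporter peptide T*-PRC34 bound in PDZ groove | incubation = 1 h room-temperature incubation prior to read | measured by = fluorescence polarization (mP) | evaluation = percent inhibition from loss of millipolarization | control set = unlabelled peptide and DMSO controls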
Vif imaging: HIV Vif inhibition | AID 602346 | inhibition, % at 7.49 µM | HEK293T cells, Vif self-association by quenched fluorescence, imaging, 24 h | hit rate 0.35% among 340,000; in the data active means inhibition above about 50%, passing the limit was not always enough; inconclusive means no clear call, values can overlap the other calls; inactive means below about 31%
N-glyco inh: blocks N-linked glycosylation in D54 reporter cells; D54 ERlucT glycosylation luciferase reporter, 24 h; percent of 100 nM tunicamycin response; hit rate 0.23% among 360,000; reporter increase, % at 12.5 µM;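 active means mean luciferase reporter signal, scaled so untreated is 0 and the glycosylation-blocking control 100, at or above a set limit in every replicate; inconclusive means mean reaches the limit but not every replicate does; inactive means mean below the limit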;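 further: luciferase carries N-glycosylation sites so blocking glycosylation raises the light; 0% = median of neutral control wells and 100% = median of 100 nM tunicamycin wells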
PvdQ inh: blocks Pseudomonas aeruginosa PvdQ acylase activity; purified PvdQ acylase, fluorescence plate reader; inhibition, % at 10 µM; hit rate 0.063% among 340,000; AID 488965; in the data active means inhibition above about 30%, passing the limit was not always enough; inconclusive means no clear call, values can overlap the other calls;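 further: 0% = vehicle neutral wells and 100% = reference inhibitor wells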
CDK5 inh: inhibitors of human CDK5/p35 kinase. Q00535+Q15078. Recombinant CDK5/p35, ADP-Glo luminescence, 60 min. inhibition, % at 10 µM. hit rate 0.01% among 330,000;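 active means highest replicate inhibition of at least 50% and at least 75% of replicates reaching 50%; inconclusive means only one of the two criteria met; inactive means both criteria failed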;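 further: plate controls were DMSO neutral control for no effect and GW8510 at 10 µM for full effect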
Target sequence (Q00535 whole entry, looked up): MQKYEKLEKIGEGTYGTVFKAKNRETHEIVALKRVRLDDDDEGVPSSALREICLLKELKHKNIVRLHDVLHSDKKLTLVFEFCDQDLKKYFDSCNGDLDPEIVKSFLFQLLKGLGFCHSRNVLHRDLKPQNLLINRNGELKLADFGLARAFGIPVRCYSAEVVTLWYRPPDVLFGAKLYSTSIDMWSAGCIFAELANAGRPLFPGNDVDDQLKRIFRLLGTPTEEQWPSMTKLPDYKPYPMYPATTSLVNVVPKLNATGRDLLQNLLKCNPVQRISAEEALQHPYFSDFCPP
Target sequence (Q15078 whole entry, looked up): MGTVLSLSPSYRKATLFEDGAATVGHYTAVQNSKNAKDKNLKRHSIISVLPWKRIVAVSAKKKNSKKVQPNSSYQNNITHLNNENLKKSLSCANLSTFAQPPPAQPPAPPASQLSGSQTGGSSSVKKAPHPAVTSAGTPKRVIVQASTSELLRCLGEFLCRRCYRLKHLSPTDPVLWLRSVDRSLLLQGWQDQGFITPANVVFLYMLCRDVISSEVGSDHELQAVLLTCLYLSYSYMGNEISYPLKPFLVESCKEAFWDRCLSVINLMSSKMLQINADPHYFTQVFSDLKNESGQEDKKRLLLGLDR
The depositor's hits bear a star; ? = inconclusive; nt = no result shown. In the library only some 1.4% were active in any assay of this set; here they are far more common.

SMILES	CAL PDZ FP-1	CAL PDZ FP-2	Vif imaging	N-glyco inh	PvdQ inh	CDK5 inh
COc1ccc(NS(=O)(=O)c2ccc(/C=C/C(=O)O)cc2)cc1S(=O)(=O)N1CCOCC1	44*	0	8	2	-7	-6
S=C(NCC1CCCO1)N1CCc2ccccc2C1 (stereo unspecified)	-2	-3	-5	-2	-13	-4
N#CC(c1cccc(Cl)c1)c1ncc(C(F)(F)F)cc1Cl (stereo unspecified)	0	-2	-20	-2	52*	-1
c1ccc(COc2ccc(-c3cc4nc(NCCOc5ccccc5)ccn4n3)cc2)cc1	nt	nt	-10	-3	nt	nt
Cc1ccc(N2C(=O)CC(Sc3nccc(C)n3)C2=O)cc1 (stereo unspecified)	nt	nt	0	-1	-16	0
CN(CC(=O)Nc1cccc(F)c1)C(=O)c1ccc(S(=O)(=O)N2CCCC2)cc1	2	-1	-1	2	10	1
C=Cc1ccc(Cn2c(C)c(C(=O)NCCC#N)sc2=O)cc1	nt	nt	-3	6	nt	nt
CN(C)C(CNC(=O)c1cc(S(=O)(=O)N(C)c2ccc(F)cc2)ccc1Cl)c1cccs1 (stereo unspecified)	-3	-1	-1	-1	-1	0
Cc1cc(C)c(S(=O)(=O)N2CCN(S(=O)(=O)N3CCOCC3)CC2)c(C)c1	1	-3	68*	-2	-6	-1
Cc1nn(CC(=O)N2CC(=O)Nc3ccccc32)c(C)c1[N+](=O)[O-]	63*	1	23	0	-15	-1
O=C(NCC1CCCO1)c1cc(-c2ccccc2)on1 (stereo unspecified)	-2	-2	3	34*	-9	0
CC1Cc2ccccc2N1S(=O)(=O)c1cccc(C(=O)Nc2cccnc2)c1 (stereo unspecified)	34*	nt	6	0	-14	-1
COc1ccc(NC(=O)CSc2nccn2Cc2ccco2)cc1OC	nt	-2	0	0	-7	-3
OCCN1CCN(c2nc(-c3ccccc3)nc3c2oc2ccccc23)CC1	0	-5	66*	14	4	4
CC(C)C[C@@H](CO)NS(=O)(=O)c1c(F)cccc1F	35*	4	-6	4	-16	1
CC(NS(=O)(=O)c1ccc(Cl)c(Cl)c1)C(=O)OCC(=O)Nc1ccc2c(c1)OCO2 (stereo unspecified)	-6	70*	-4	1	-15	0
Cn1c(N)c(C(C[N+](=O)[O-])c2c(F)cccc2Cl)c(=O)n(C)c1=O (stereo unspecified)	-3	-1	2	-5	-6	0
CCCCN1C(=O)/C(=C/C=C2\Oc3ccccc3N2CC)SC1=S	1	2	69*	-4	5	2
CCOC(=O)C1=C(C)NC(C)=C(C(=O)OCC)C1c1ccc(Br)o1	179*	-2	-18	1	-13	nt
CCn1nc(C)c(CNC(=O)c2ccc(OC3CCN(Cc4ccccn4)CC3)cc2)c1C	50*	-1	-36	2	-11	0
COc1ccc(Oc2nc(-c3ccccn3)ncc2OC)cc1	5	-1	3	0	7	0
CCN(CC)CCn1c2c(c(SCC(=O)NCc3ccccc3)nc1=O)CCC2	39*	0	13	-2	-15	-2
C[C@]12CCC(=O)C=C1CC[C@@H]1[C@@H]2[C@@H](O)C[C@@]2(C)[C@H]1CC[C@]2(O)C(=O)CO	-2	0	-1	0	-8	1
Oc1cccc(Nc2c3ccccc3nc3ccccc23)c1	2	2	-2	62*	-7	1
COc1cc2c[n+](C)c3c4ccccc4ccc3c2cc1OC	3	-3	-8	34*	-5	2
SMILES	CAL PDZ FP-1	CAL PDZ FP-2	Vif imaging	N-glyco inh	PvdQ inh	CDK5 inh
COc1ccccc1NC(=O)Cc1cccs1	2	-1	9	0	-5	0
OCC1CCCCN1C(=S)NCc1ccco1 (stereo unspecified)	64*	0	-2	3	0	0
O=C(Nc1cccc([N+](=O)[O-])c1)c1ccc(N2CCCC2=O)cc1	69*	0	-1	-1	-10	-1
Cc1cc2oc3ccc(NCCCn4ccnc4)cc3c(=O)c2cc1C	-5	0	154*	-6	-10	-2
COc1ccc(C2c3cc(OC)c(OC)cc3CCN2C(=O)c2cccc([N+](=O)[O-])c2)cc1OC (stereo unspecified)	-4	-2	10	2	-2	0
COc1ccc(OC)c(S(=O)(=O)n2ccc(C)n2)c1	-2	0	9	0	-6	0
Cc1cc(C(=O)NNC(=O)c2ccc(Cl)c(S(N)(=O)=O)c2)c(C)o1	64*	0	24	1	-13	0
O=C(Nc1ccccc1O)c1ccc(NS(=O)(=O)c2cccc3cccnc23)cc1	-1	-10	-1	83*	-7	0
CCN(CC(=O)NCc1cccs1)C(=O)c1ccccc1Cl	52*	-1	-3	2	-22	0
O=C(Nc1ccncc1)c1cccc(S(=O)(=O)N2CCc3ccccc32)c1	nt	-2	-10	1	4	0
CN(Cc1cnc2nc(N)nc(N)c2n1)c1ccc(C(=O)NC(CCC(=O)O)C(=O)O)cc1 (stereo unspecified)	-2	0	-6	-1	5	1
COc1ccc(-n2nc(C(=O)NCC(=O)O)c3ccccc3c2=O)cc1	1	0	25	1	-10	-3
COc1cccc(C(=O)Nc2ccc3c(c2)C(=O)c2ccccc2C3=O)c1	0	-3	-3	34*	9	-1
CCOC(=O)C1CCN(c2nc(-c3ccc(C)cc3)nc3ccccc23)CC1	85*	-2	-10	2	-17	0
CC(C)c1cc(CNC(=O)C2CCC(=O)N(CCc3ccc(Cl)cc3)C2)on1 (stereo unspecified)	-1	-3	5	0	-7	1
CCc1noc(C)c1C(=O)Nc1cccc2ncccc12	-1	0	-2	1	0	0
Cc1nc(/C(N)=N/OC(=O)c2ccccc2Cl)c(C(F)(F)F)o1	68*	-1	5	1	-7	1
CC(C)Oc1ccc(CN2CCC2(C)C(=O)Nc2ccc(Cl)c(Cl)c2)cc1 (stereo unspecified)	nt	nt	58*	-2	nt	nt
CCCn1nnc(NC(=O)c2ccc3c(c2)OCO3)n1	103*	-1	-1	-2	-16	1
S=C(NCc1ccccc1)NCc1ccccc1	-1	-3	-1	1	-9	1
CCOc1ccc(OCCC(=O)N(CC)CC(=O)NCc2cccs2)cc1	nt	-1	2	0	-17	0
O=C(CSc1ccc(-c2cccc([N+](=O)[O-])c2)nn1)N1CCCCCC1	0	1	-4	1	0	-1
COc1cc(C(=O)NNC(=O)c2ccc3c(c2)OCCO3)cc(OC)c1OC	92*	0	23	0	-21	-1
